# Key:
# [1] = tested on: U2OS; assay: Multiplex assay against U2OS; type: toxicity, cell-based; conditions: human
# Procedure, shortened: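 With compound added, live cells were imaged on a CQ1 microscope at 37°C and 5% CO2; staining with Hoechst33342, BioTracker Green Microtubule Cytoskeleton Dye, MitoTracker Red and Annexin V Alexa Fluor 680 had been done at seeding. The CellPathfinder machine-learning gating scheme split cells into Hoechst high-intensity objects or normal cells, normal cells into healthy, pyknosed or fragmented nuclei, and pyknosed cells into mitotic or apoptotic. The tubulin, mitochondrial-mass and membrane-permeability phenotypes are per cents of healthy-nucleus cells.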
# [2] = tested on: U2OS; assay: Incucyte cell viability with U2OS; type: toxicity, cell-based; conditions: human, 10 µM, compound concentration 10 uM; further: filed as whole numbers so only -1 and 0 and 1 occur
# [3] = 12 h, 1 µM, compound concentration 1 uM, replicate 1
# [4] = 12 h, 1 µM, compound concentration 1 uM, replicate 2
# [5] = 12 h, 10 µM, compound concentration 10 uM, replicate 1
# [6] = 12 h, 10 µM, compound concentration 10 uM, replicate 2
# [7] = 24 h, 1 µM, compound concentration 1 uM, replicate 1
# [8] = 24 h, 1 µM, compound concentration 1 uM, replicate 2
# [9] = 24 h, 10 µM, compound concentration 10 uM, replicate 1
# [10] = 24 h, 10 µM, compound concentration 10 uM, replicate 2
# [11] = 48 h, 1 µM, compound concentration 1 uM, replicate 1
# [12] = 48 h, 1 µM, compound concentration 1 uM, replicate 2
# [13] = 48 h, 10 µM, compound concentration 10 uM, replicate 1
# [14] = 48 h, 10 µM, compound concentration 10 uM, replicate 2
smiles,measurement,setting,value
Oc1cccc(-c2nc(N3CCOCC3)c3oc4ncccc4c3n2)c1 [PI-103],Population Apoptotic (%),[1]; [3],73%
same,Population Fragmented Nuclei (%),[1]; [3],20%
same,Population Healthy Nuclei (%),[1]; [3],67%
same,Population Hoechst High Intensity Objects (%),[1]; [3],11%
same,Population Membrane Permeable-Phenotype (%),[1]; [3],8%
same,Population Mitochondria Different-Phenotype (%),[1]; [3],7%
same,Population Mitotic Cells (%),[1]; [3],26%
same,Population Normal (%),[1]; [3],88%
same,Population Pyknosed Nuclei (%),[1]; [3],12%
same,Population Tubulin-Different-Phenotype (%),[1]; [3],14%
same,Total Cell Count,[1]; [3],224
same,Population Apoptotic (%),[1]; [4],47%
same,Population Fragmented Nuclei (%),[1]; [4],10%
same,Population Healthy Nuclei (%),[1]; [4],63%
same,Population Hoechst High Intensity Objects (%),[1]; [4],5%
same,Population Membrane Permeable-Phenotype (%),[1]; [4],2%
same,Population Mitotic Cells (%),[1]; [4],52%
same,Population Normal (%),[1]; [4],94%
same,Population Pyknosed Nuclei (%),[1]; [4],26%
same,Population Tubulin-Different-Phenotype (%),[1]; [4],0%
same,Total Cell Count,[1]; [4],73
same,Population Apoptotic (%),[1]; [5],42%
same,Population Fragmented Nuclei (%),[1]; [5],20%
same,Population Healthy Nuclei (%),[1]; [5],47%
same,Population Hoechst High Intensity Objects (%),[1]; [5],6%
same,Population Membrane Permeable-Phenotype (%),[1]; [5],35%
same,Population Mitochondria Different-Phenotype (%),[1]; [5],63%
same,Population Mitotic Cells (%),[1]; [5],57%
same,Population Normal (%),[1]; [5],93%
same,Population Pyknosed Nuclei (%),[1]; [5],31%
same,Population Tubulin-Different-Phenotype (%),[1]; [5],80%
same,Total Cell Count,[1]; [5],168
same,Population Apoptotic (%),[1]; [6],36%
same,Population Fragmented Nuclei (%),[1]; [6],18%
same,Population Healthy Nuclei (%),[1]; [6],39%
same,Population Hoechst High Intensity Objects (%),[1]; [6],5%
same,Population Membrane Permeable-Phenotype (%),[1]; [6],33%
same,Population Mitochondria Different-Phenotype (%),[1]; [6],59%
same,Population Mitotic Cells (%),[1]; [6],63%
same,Population Normal (%),[1]; [6],94%
same,Population Pyknosed Nuclei (%),[1]; [6],41%
same,Population Tubulin-Different-Phenotype (%),[1]; [6],83%
same,Total Cell Count,[1]; [6],69
same,Population Apoptotic (%),[1]; [7],56%
same,Population Fragmented Nuclei (%),[1]; [7],21%
same,Population Healthy Nuclei (%),[1]; [7],61%
same,Population Hoechst High Intensity Objects (%),[1]; [7],8%
same,Population Membrane Permeable-Phenotype (%),[1]; [7],7%
same,Population Mitochondria Different-Phenotype (%),[1]; [7],4%
same,Population Mitotic Cells (%),[1]; [7],43%
same,Population Normal (%),[1]; [7],91%
same,Population Pyknosed Nuclei (%),[1]; [7],16%
same,Population Tubulin-Different-Phenotype (%),[1]; [7],11%
same,Total Cell Count,[1]; [7],224
same,Population Apoptotic (%),[1]; [8],75%
same,Population Fragmented Nuclei (%),[1]; [8],14%
same,Population Healthy Nuclei (%),[1]; [8],69%
same,Population Hoechst High Intensity Objects (%),[1]; [8],6%
same,Population Membrane Permeable-Phenotype (%),[1]; [8],3%
same,Population Mitochondria Different-Phenotype (%),[1]; [8],3%
same,Population Mitotic Cells (%),[1]; [8],25%
same,Population Normal (%),[1]; [8],93%
same,Population Tubulin-Different-Phenotype (%),[1]; [8],1%
same,Total Cell Count,[1]; [8],73
same,Population Apoptotic (%),[1]; [9],54%
same,Population Fragmented Nuclei (%),[1]; [9],25%
same,Population Healthy Nuclei (%),[1]; [9],40%
same,Population Hoechst High Intensity Objects (%),[1]; [9],10%
same,Population Membrane Permeable-Phenotype (%),[1]; [9],20%
same,Population Mitochondria Different-Phenotype (%),[1]; [9],62%
same,Population Mitotic Cells (%),[1]; [9],45%
same,Population Normal (%),[1]; [9],89%
same,Population Pyknosed Nuclei (%),[1]; [9],34%
same,Population Tubulin-Different-Phenotype (%),[1]; [9],74%
same,Total Cell Count,[1]; [9],196
same,Population Apoptotic (%),[1]; [10],50%
same,Population Fragmented Nuclei (%),[1]; [10],28%
same,Population Healthy Nuclei (%),[1]; [10],24%
same,Population Hoechst High Intensity Objects (%),[1]; [10],4%
same,Population Membrane Permeable-Phenotype (%),[1]; [10],44%
same,Population Mitochondria Different-Phenotype (%),[1]; [10],75%
same,Population Mitotic Cells (%),[1]; [10],49%
same,Population Normal (%),[1]; [10],95%
same,Population Pyknosed Nuclei (%),[1]; [10],47%
same,Population Tubulin-Different-Phenotype (%),[1]; [10],89%
same,Total Cell Count,[1]; [10],80
same,Population Apoptotic (%),[1]; [11],70%
same,Population Fragmented Nuclei (%),[1]; [11],18%
same,Population Healthy Nuclei (%),[1]; [11],64%
same,Population Hoechst High Intensity Objects (%),[1]; [11],7%
same,Population Membrane Permeable-Phenotype (%),[1]; [11],7%
same,Population Mitochondria Different-Phenotype (%),[1]; [11],6%
same,Population Mitotic Cells (%),[1]; [11],29%
same,Population Normal (%),[1]; [11],92%
same,Population Pyknosed Nuclei (%),[1]; [11],17%
same,Population Tubulin-Different-Phenotype (%),[1]; [11],16%
same,Total Cell Count,[1]; [11],222
same,Population Apoptotic (%),[1]; [12],63%
same,Population Fragmented Nuclei (%),[1]; [12],10%
same,Population Healthy Nuclei (%),[1]; [12],75%
same,Population Hoechst High Intensity Objects (%),[1]; [12],4%
same,Population Membrane Permeable-Phenotype (%),[1]; [12],8%
same,Population Mitochondria Different-Phenotype (%),[1]; [12],4%
same,Population Mitotic Cells (%),[1]; [12],36%
same,Population Normal (%),[1]; [12],95%
same,Population Pyknosed Nuclei (%),[1]; [12],13%
same,Population Tubulin-Different-Phenotype (%),[1]; [12],8%
same,Total Cell Count,[1]; [12],72
same,Population Apoptotic (%),[1]; [13],70%
same,Population Fragmented Nuclei (%),[1]; [13],35%
same,Population Healthy Nuclei (%),[1]; [13],26%
same,Population Hoechst High Intensity Objects (%),[1]; [13],15%
same,Population Membrane Permeable-Phenotype (%),[1]; [13],37%
same,Population Mitochondria Different-Phenotype (%),[1]; [13],48%
same,Population Mitotic Cells (%),[1]; [13],29%
same,Population Normal (%),[1]; [13],84%
same,Population Pyknosed Nuclei (%),[1]; [13],38%
same,Population Tubulin-Different-Phenotype (%),[1]; [13],56%
same,Total Cell Count,[1]; [13],215
same,Population Apoptotic (%),[1]; [14],68%
same,Population Fragmented Nuclei (%),[1]; [14],26%
same,Population Hoechst High Intensity Objects (%),[1]; [14],12%
same,Population Membrane Permeable-Phenotype (%),[1]; [14],85%
same,Population Mitochondria Different-Phenotype (%),[1]; [14],77%
same,Population Mitotic Cells (%),[1]; [14],31%
same,Population Normal (%),[1]; [14],87%
same,Population Pyknosed Nuclei (%),[1]; [14],47%
same,Population Tubulin-Different-Phenotype (%),[1]; [14],88%
same,Total Cell Count,[1]; [14],86
same,Growth Rate,"[2]; 0 h, replicate number 1, timepoint 0 hours",0
same,Growth Rate,"[2]; 6 h, replicate number 1, timepoint 6 hours",1
same,Growth Rate,"[2]; 12 h, replicate number 1, timepoint 12 hours",1
same,Growth Rate,"[2]; 18 h, replicate number 1, timepoint 18 hours",0
same,Growth Rate,"[2]; 18 h, replicate number 2, timepoint 18 hours",1
same,Growth Rate,"[2]; 24 h, replicate number 1, timepoint 24 hours",0
same,Growth Rate,"[2]; 24 h, replicate number 2, timepoint 24 hours",1

# — ChEMBL document CHEMBL4689842, “EUbOPEN Chemogenomics Library wave 1” (2021)
